Compounds with a hit are over-represented: about 3.1% of the library has one in this group of screens.
E-selectin induc = E-selectin induction in HUVECs, primary screen, imaging, HUVEC, immunofluorescence imaging, single point; activation, % at 7.58 µM; 260,000 compounds, 0.37% hits; AID 686992, 2013; P16581; normalized: neutral wells 0, TNF-alpha wells 100;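 active means mean E-selectin-positive cell signal at least 10% of the positive control, reached in at least 60% of replicates, without over 20% cell loss; inconclusive means no rule given, readout overlaps actives, possibly toxicity-flagged; inactive means the rest, including those meeting only one limit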
Target sequence (P16581 whole entry, looked up): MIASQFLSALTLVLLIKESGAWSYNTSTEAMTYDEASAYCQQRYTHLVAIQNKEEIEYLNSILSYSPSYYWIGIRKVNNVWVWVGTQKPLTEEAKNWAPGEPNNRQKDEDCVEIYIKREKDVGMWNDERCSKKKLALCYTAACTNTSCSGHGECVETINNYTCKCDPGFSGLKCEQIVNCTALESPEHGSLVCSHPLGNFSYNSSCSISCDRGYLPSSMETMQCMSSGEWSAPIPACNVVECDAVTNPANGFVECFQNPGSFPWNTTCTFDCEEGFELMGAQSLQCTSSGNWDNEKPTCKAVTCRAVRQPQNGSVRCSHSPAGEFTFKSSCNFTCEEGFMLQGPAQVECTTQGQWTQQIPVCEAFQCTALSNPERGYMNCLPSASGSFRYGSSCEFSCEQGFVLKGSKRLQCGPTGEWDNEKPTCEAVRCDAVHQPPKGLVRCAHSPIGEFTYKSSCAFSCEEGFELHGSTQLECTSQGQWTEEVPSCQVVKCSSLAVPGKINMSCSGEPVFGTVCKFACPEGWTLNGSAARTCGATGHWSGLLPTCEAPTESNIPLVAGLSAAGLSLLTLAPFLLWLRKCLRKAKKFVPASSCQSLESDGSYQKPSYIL
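assay system = HUVEC, human umbilical vein endothelial cells | input = 3,000 HUVEC seeded per well | medium = EGM-2 growth medium on 0.1% gelatin-coated wells | dosing = one compound dose added by pin transfer | signal = immunofluorescence imaging | read-out basis = % PE-positive cells | control set = TNF-alpha, DMSO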
Ecoli rRNA inh = reduced GFP signal of wild-type E. coli, primary screen, bacterial rRNA inhibitor project, GFP/RFP fluorescence, OD600, single point. GFP signal change (wild-type ribosome), % (concentration not given with the values). 350,000 compounds, 1.6% hits. E. coli WT GFP vs humanized-ribosome RFP mutants, 24 h; stronger effect = lower value; DMSO median 0, no signal -100. AID 720706, 2013;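 active means significant combined selectivity score with lowered wild-type GFP, culture density cut under 30%, mutant RFP and density less affected; inactive means any of these conditions unmet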
Cneo AK release = Cryptococcus neoformans cell lysis inducers, primary screen, AK release luminescence, single concentration | C. neoformans lysis, adenylate kinase release luminescence, 4 h; normalised: neutral wells 0, clomiphene wells 100 | lysis activity, % at 15 µM | 360,000 compounds, 0.2% hits | AID 651654, 2012;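 active means mean lysis activity across replicates of at least 80%, whatever share of replicates individually reach that level; inactive means mean lysis activity below 80%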
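Material: C. neoformans cells; Schedule: 4 h static compound exposure, 37 °C, read 1 h post-reagent; Measured by: adenylate kinase release luminescence; Read-out: signal increase indicating cell lysis; Controls: Clomiphene as positive lysis control.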
miR-122 sensor = miR-122 Renilla sensor signal increase in Huh7, primary screen, miR-122 inhibitor project, cell-based, single point, plate reader. Huh7 miR-122 Renilla luciferase sensor, 48 h; neutral wells = 0, positive control = 100. activation (reporter increase), % at 12.5 µM. 340,000 compounds, 0.3% hits. AID 602342, 2012;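 active means mean replicate activation score at least 90 and every replicate individually at or above 90; inconclusive means only one of the two criteria met; inactive means neither criterion met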;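 further: higher luciferase means less miR-122 activity so hits act as miR-122 inhibitors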
DENV2 CPE = inhibitors of DENV2 cytopathic effect, primary screen, cell-based, plate reader, single concentration; DENV2-infected cells, cytopathic effect rescue; CPE inhibition, % at 9.99 µM; 350,000 compounds, 1.7% hits; AID 651640, 2012; in the data active means CPE inhibition above about 20%, passing the limit was not always enough; inconclusive means no clear call, values can overlap the other calls; tested in BHK-21 cells;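 further: 0% = median of neutral control wells and 100% = median of positive control wells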
* hit, by the source's call; ? = inconclusive; / = no result shown; ! = a repeat was not active; [ ] = another dose, or the depositor's remark.

SMILES | E-selectin induc | Ecoli rRNA inh | Cneo AK release | miR-122 sensor | DENV2 CPE
CCCNC(=O)c1cc2c(c(-c3cccc(-c4ccccc4F)c3)n1)[C@H](CCO)N(C(=O)CC1CC1)C2 | 0 | 3 | / | / | 82*
CN(CC(=O)Nc1ccc(Cl)cc1)C(=O)CCc1nc2sc3c(c2c(=O)[nH]1)CCCC3 | / | 6 | 3 | / | 31*
O=c1[nH]c(=S)n2c(c1-c1ccccc1)OC(CBr)C2 (stereo not drawn) | / | 1 | 3 | -4 | ?
Cc1ccc(NCCCn2cnc3c(OCc4ccccc4)ncnc32)cc1C | 0 | -21* | -1 | -1 | 0
C[C@@H]1CN([C@@H](C)CO)C(=O)c2cc(NC(=O)Nc3ccccc3)ccc2O[C@@H]1CN(C)C(=O)Nc1ccc2c(c1)OCO2 | 0 | -1 | / | -5[16.7 µM] | /
NC(N)=N/N=C/c1ccc2cccc(OCc3ccccc3)c2n1 | / | / | / | / | 2
Cc1ccccc1C(=O)N1CCC(C(=O)NN2C(=O)NC3(CCCCC3)C2=O)CC1 | 264* | / | -1 | / | -6
O=C(c1ccccn1)N1CC2(C1)[C@H](c1ccccc1)[C@H](CO)N2Cc1ccc(F)cc1 | 0 | -1 | / | / | 4
COc1cc(/C=C/C(=O)OCC(=O)N2CCC(Cc3ccccc3)CC2)ccc1O | 0 | -32* | -2 | / | -1
COc1cccc(/C=N\NC(=O)Cn2nnc3ccccc32)c1O | / | -20* | / | 0 | -9
COC(=O)c1c2oc(c1C(=O)OC)C(=O)N[C@H](Cc1ccccc1)Cn1cc(nn1)[C@H](Cc1ccccc1)NC(=O)N[C@H](CO)CC2 | / | / | -2 | / | -7
COc1ccc(S(=O)(=O)N(C)C[C@@H]2OCCCC[C@H](C)Oc3ccc(NS(=O)(=O)c4c(C)noc4C)cc3C(=O)N([C@H](C)CO)C[C@H]2C)cc1 | 0 | 2 | -1 | -14[16.7 µM] | 96*
Cc1ccc(S(=O)(=O)N(C)C[C@@H]2OCCCC[C@H](C)Oc3ccc(NS(=O)(=O)c4c(C)noc4C)cc3C(=O)N([C@@H](C)CO)C[C@H]2C)cc1 | / | 3 | -2 | -4[16.7 µM] | -3
COc1ccc(-c2ccc(C3[C@H]4CNC[C@@H]3N4C(=O)Nc3cccc(OC)c3)cc2)cc1 (stereo partly drawn) | 0 | -5 | / | / | 0
CCC(=O)Nc1ccc2c(c1)OC[C@H](C)N(C(=O)C1CC1)C[C@@H](C)[C@@H](OC)CN(C)C2=O | 0 | -7 | 0 | -12[16.7 µM] | -4
COc1ccc2[nH]c3c(c2c1)CCN1C(=O)N([C@@H](C)C(=O)NC2CCCCC2C)C(=O)[C@]31C (stereo partly drawn) | / | / | -1 | 1 | 48*
OC[C@H]1[C@H](c2ccc(Br)cc2)[C@H]2CN(Cc3cncnc3)CCCCN21 | 0 | 5 | 1 | 5[16.7 µM] | 12
C[C@H](O)C#Cc1ccc([C@@H]2[C@@H](CO)N3CCCCN(C(=O)Nc4ccccc4)C[C@@H]23)cc1 | 0 | 3 | -2 | -5[16.7 µM] | 1
O=C(CCc1ccccc1)Nc1sc2c(c1C(=O)O)CCCC2 | 0 | -32* | 0 | -5 | -2
Cc1ccc(NC(=S)NNC(=O)C2CC2c2ccc(C)cc2)cc1 (stereo not drawn) | -2 | / | 0 | -8 | /
O=C(NN=Cc1ccccc1O)c1cccc([N+](=O)[O-])c1 | 0 | -27* | -1 | -3 | 14
C[C@H](CO)N1C[C@H](C)[C@@H](CN(C)C(=O)Nc2ccc3c(c2)OCO3)Oc2c(NS(=O)(=O)c3ccc(F)cc3)cccc2C1=O | 1 | -1 | -2 | -2 | 48*!
COCC(=O)N(C)C[C@@H]1Oc2ncc(C#CCC3CCCC3)cc2C(=O)N([C@H](C)CO)C[C@H]1C | -1 | 1 | 87* | 47[16.7 µM] | -11
CC(=O)Nc1ccc(C(=O)Nc2cccc(S(=O)(=O)N(C)c3ccccc3)c2)cc1 | -2 | -25 | -3 | -2 | -6
C[C@@H]1CCCCO[C@@H](CN(C)C(=O)c2ccncc2)[C@@H](C)CN([C@@H](C)CO)C(=O)c2cc(NC(=O)c3ccccc3)ccc2O1 | 0 | 8 | / | / | /
SMILES | E-selectin induc | Ecoli rRNA inh | Cneo AK release | miR-122 sensor | DENV2 CPE
CCCC#Cc1cnc2c(c1)C(=O)N([C@H](C)CO)C[C@H](C)[C@H](CN(C)C(=O)C1CCC1)O2 | 0 | 4 | 0 | 24[16.7 µM] | 23*
COc1ccc(Cn2nnnc2CN2CCC(O)(c3ccc(F)cc3)CC2)cc1 | 2 | -17 | / | -4 | -7
CO[C@@H]1CN(C)C(=O)c2ccc(NS(=O)(=O)c3cccc(C)c3)cc2OC[C@H](C)NC[C@@H]1C | 0 | 3 | 1 | -4[16.7 µM] | 9
COc1ccc(C=O)cc1COc1ccc([N+](=O)[O-])c(C)c1 | 369* | 4 | 1 | -5 | -3
COc1ccccc1S(=O)(=O)N(C)C[C@H]1OCc2ccccc2-c2c(n(C)c3ccccc23)C(=O)N([C@@H](C)CO)C[C@@H]1C | 0 | 2 | -2 | / | 3
COc1ccc(-c2cn3cc(C)ccc3n2)cc1F | 7 | -31* | -11 | -4 | -5
CC(=O)N(C)C[C@H]1Oc2ccc(N)cc2CC(=O)N(C)C[C@@H]1C | / | 0 | / | / | /
Cc1cccc(S(=O)(=O)N2CCCCN3[C@H](CO)[C@H](c4ccc(-c5cccnc5)cc4)[C@@H]3C2)c1 | 0 | -23 | 54 | 30[16.7 µM] | 47*
C[C@@H]1CN([C@@H](C)CO)C(=O)Cc2cc(NC(=O)Nc3ccc(F)cc3)ccc2O[C@@H]1CN(C)Cc1ccncc1 | 127* | -6 | -1 | 1[16.7 µM] | 3
COc1cccc(C#Cc2cnc3c(c2)C(=O)N([C@@H](C)CO)C[C@H](C)[C@H](CN(C)C(C)=O)O3)c1 | 0 | 6 | 0 | -2[16.7 µM] | 0
COC(=O)c1ccc(NC(=S)NN2CCCCC2c2cccnc2)cc1 (stereo not drawn) | 0 | -27* | -3 | 3 | 6
COCCNC(=O)C[C@@H]1CC[C@H]2[C@H](COc3ccc(NC(=O)C4CCCC4)cc3C(=O)N2C)O1 | 0 | 0 | 1 | 6[16.7 µM] | 11
CCOC(=O)Cn1cc(-c2ccccc2)nn1 | / | / | / | -6 | /
Cn1c2ccccc2c(=O)c2c(=O)n(Cc3ccco3)c(-c3ccc(F)cc3)nc21 | 0 | -38* | -1 | -8 | ?
C[C@H]1CN([C@@H](C)CO)C(=O)Cc2cc(NC(=O)Nc3ccc(F)cc3)ccc2O[C@H]1CN(C)S(=O)(=O)c1ccc(Cl)cc1 | -14 | 3 | 4 | 3[16.7 µM] | 43*
CN(C)N1C(N)=C(C#N)C(c2ccc(F)cc2)C2=C1CC(C)(C)CC2=O (stereo not drawn) | 0 | 3 | 0 | / | 9
Cc1nn(C)c(C(=O)Nc2ccn(C34CC5CC(CC(C5)C3)C4)n2)c1[N+](=O)[O-] | -2 | -32* | / | / | 3
Cc1cc2cc(CNC(=O)Nc3ccc(Cl)c(Cl)c3)ccc2n1C | 142* | -12 | 3 | / | 12
O=C(COC(=O)/C=C/c1ccc(OC(F)F)cc1)NC1CCCCCCC1 | 0 | 9 | / | / | 7
COc1ccc(OC)c(-c2nc(CN3CCCCC3c3cccnc3)c(C)o2)c1 (stereo not drawn) | / | -5 | / | / | /
Cc1ccc(C(=O)c2c3ccc(C(F)(F)F)cc3[n+]([O-])n2CCCN)cc1 | 0 | -34 | 0 | -6 | -15
COc1ccc2[nH]cc(CCNC(=O)C3CC(=O)N(c4ccc(Cl)cc4)C3)c2c1 (stereo not drawn) | / | -24* | -1 | 0 | -3

Assay outcomes as filed in PubChem BioAssay.
